This is an account of results in ChEMBL document CHEMBL1148568, “Synthesis and biological evaluation of 3-ethylidene-1,3-dihydro-indol-2-ones as novel checkpoint 1 inhibitors” (Bioorg Med Chem Lett, 2006).

Test [1] deals with T1, Serine/threonine-protein kinase Chk1 (Homo sapiens, UniProt O14757).
T1 sequence (O14757 whole entry): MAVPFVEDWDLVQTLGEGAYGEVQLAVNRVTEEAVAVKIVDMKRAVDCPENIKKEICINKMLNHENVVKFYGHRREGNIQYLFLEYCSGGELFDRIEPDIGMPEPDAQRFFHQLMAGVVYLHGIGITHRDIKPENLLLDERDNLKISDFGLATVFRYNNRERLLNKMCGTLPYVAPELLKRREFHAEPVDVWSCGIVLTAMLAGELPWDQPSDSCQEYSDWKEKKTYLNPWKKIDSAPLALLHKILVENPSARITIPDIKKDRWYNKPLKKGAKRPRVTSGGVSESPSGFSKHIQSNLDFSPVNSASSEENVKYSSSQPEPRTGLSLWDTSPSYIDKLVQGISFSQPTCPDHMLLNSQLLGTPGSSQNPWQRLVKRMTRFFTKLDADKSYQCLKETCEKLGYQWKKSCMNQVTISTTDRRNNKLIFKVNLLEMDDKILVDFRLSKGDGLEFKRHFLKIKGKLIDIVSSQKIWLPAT
Nature of the test: Inhibitory activity against Chk1.

For test [2], the target named is Cyclin-dependent kinase 1 (Homo sapiens, UniProt P06493). The experiment in a line: Inhibitory activity against CDC2.
The target of test [3] is T2, Serine/threonine-protein kinase Sgk1 (Homo sapiens, UniProt O00141).
T2 sequence (O00141 whole entry): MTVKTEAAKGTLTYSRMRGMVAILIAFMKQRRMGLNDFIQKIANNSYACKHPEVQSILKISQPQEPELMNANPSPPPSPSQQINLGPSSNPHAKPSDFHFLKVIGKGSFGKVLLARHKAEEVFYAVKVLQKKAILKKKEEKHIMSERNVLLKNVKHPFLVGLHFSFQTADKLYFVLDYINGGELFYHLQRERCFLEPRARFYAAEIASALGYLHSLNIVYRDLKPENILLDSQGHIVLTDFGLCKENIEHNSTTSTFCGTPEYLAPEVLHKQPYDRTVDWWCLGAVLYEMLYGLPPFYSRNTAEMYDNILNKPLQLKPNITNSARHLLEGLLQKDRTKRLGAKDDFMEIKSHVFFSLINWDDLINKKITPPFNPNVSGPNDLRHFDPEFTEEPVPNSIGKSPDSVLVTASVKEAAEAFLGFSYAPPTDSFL
Nature of the test: Inhibitory activity against SGK.

In test [4] the target is Protein kinase C delta type (Homo sapiens, UniProt Q05655). The experiment in a line: Inhibitory activity against PKC delta.
The target in test [5] is Epidermal growth factor receptor (Homo sapiens, UniProt P00533). The experiment in a line: Inhibitory activity against EGFR.
The next test deals with Angiopoietin-1 receptor (Homo sapiens, UniProt Q02763). The experiment in a line: Inhibitory activity against Tie2.
For test [6], the target named is Serine/threonine-protein kinase Chk2 (Homo sapiens, UniProt O96017). The experiment in a line: Inhibitory activity against Chk2.
For test [7], the target named is Protein kinase C gamma type (Homo sapiens, UniProt P05129). Nature of the test: Inhibitory activity against PKC gamma.
Test [8] has as its target Proto-oncogene tyrosine-protein kinase Src (Homo sapiens, UniProt P12931). The experiment in a line: Inhibitory activity against SRC.
Another test concerns the target Casein kinase II (Homo sapiens, UniProt P19784+P67870+P68400). Nature of the test: Inhibitory activity against CK2. Format: protein-complex assay.
Test [9] concerns the target MAP kinase-activated protein kinase 2 (Homo sapiens, UniProt P49137). Nature of the test: Inhibitory activity against MAPKAP2.
In test [10] the test system is HeLa. The experiment in a line: Antiproliferative activity against human HeLa cells by MTS assay. Format: functional, cell-based. The method in brief: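 p53-deficient human cervical cancer HeLa cells were treated with the test compound alone over varying concentrations. Proliferation was read out by MTS, and the antiproliferative EC50 was determined.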
The subject of test [11] is HeLa. The experiment in a line: Antiproliferative activity against human HeLa cells by MTS assay in the presence of doxorubicin. The test is classed as functional, cell-based. (Tetrazolium assays rely on reduction of a dye to a coloured formazan, in cell work by metabolically active cells.)

Cyclin-dependent kinase 1, sequence (P06493 whole entry): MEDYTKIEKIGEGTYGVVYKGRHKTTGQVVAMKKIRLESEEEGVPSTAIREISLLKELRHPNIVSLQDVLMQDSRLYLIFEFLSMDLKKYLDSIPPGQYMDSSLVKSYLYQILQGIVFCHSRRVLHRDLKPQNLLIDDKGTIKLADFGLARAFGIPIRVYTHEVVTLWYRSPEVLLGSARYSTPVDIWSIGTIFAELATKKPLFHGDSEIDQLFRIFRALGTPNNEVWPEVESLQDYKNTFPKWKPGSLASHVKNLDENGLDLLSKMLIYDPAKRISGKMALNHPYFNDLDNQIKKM
Proto-oncogene tyrosine-protein kinase Src, sequence (P12931 2-536 limits assumed): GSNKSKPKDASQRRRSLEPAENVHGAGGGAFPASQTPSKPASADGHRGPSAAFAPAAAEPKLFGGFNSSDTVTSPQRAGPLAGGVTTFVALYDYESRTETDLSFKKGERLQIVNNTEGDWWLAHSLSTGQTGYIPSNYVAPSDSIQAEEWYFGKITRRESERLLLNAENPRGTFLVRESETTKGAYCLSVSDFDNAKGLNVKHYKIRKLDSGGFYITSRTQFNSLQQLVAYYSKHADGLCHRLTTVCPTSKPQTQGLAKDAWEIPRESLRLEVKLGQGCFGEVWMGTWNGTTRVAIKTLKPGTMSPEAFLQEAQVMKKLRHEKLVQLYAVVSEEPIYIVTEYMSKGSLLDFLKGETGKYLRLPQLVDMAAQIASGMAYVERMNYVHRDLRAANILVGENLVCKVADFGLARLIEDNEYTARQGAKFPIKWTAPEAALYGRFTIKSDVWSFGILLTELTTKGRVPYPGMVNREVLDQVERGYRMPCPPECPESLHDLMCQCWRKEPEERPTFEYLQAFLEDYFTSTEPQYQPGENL
Serine/threonine-protein kinase Chk2, sequence (O96017 whole entry): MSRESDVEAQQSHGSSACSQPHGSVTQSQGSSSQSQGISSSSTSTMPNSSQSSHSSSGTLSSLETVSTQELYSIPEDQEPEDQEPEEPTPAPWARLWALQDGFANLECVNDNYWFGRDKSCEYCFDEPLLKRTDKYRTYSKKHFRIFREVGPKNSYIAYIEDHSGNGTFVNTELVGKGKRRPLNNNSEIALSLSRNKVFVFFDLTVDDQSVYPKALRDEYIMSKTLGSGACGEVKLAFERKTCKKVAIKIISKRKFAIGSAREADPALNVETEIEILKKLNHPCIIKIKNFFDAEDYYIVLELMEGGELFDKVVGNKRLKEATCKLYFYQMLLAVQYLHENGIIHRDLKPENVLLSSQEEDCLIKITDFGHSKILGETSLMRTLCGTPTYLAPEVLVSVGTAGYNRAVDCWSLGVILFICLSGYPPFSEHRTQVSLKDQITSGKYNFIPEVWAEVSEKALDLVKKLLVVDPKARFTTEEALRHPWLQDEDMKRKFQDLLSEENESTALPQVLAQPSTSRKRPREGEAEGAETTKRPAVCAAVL
Angiopoietin-1 receptor, sequence (Q02763 whole entry): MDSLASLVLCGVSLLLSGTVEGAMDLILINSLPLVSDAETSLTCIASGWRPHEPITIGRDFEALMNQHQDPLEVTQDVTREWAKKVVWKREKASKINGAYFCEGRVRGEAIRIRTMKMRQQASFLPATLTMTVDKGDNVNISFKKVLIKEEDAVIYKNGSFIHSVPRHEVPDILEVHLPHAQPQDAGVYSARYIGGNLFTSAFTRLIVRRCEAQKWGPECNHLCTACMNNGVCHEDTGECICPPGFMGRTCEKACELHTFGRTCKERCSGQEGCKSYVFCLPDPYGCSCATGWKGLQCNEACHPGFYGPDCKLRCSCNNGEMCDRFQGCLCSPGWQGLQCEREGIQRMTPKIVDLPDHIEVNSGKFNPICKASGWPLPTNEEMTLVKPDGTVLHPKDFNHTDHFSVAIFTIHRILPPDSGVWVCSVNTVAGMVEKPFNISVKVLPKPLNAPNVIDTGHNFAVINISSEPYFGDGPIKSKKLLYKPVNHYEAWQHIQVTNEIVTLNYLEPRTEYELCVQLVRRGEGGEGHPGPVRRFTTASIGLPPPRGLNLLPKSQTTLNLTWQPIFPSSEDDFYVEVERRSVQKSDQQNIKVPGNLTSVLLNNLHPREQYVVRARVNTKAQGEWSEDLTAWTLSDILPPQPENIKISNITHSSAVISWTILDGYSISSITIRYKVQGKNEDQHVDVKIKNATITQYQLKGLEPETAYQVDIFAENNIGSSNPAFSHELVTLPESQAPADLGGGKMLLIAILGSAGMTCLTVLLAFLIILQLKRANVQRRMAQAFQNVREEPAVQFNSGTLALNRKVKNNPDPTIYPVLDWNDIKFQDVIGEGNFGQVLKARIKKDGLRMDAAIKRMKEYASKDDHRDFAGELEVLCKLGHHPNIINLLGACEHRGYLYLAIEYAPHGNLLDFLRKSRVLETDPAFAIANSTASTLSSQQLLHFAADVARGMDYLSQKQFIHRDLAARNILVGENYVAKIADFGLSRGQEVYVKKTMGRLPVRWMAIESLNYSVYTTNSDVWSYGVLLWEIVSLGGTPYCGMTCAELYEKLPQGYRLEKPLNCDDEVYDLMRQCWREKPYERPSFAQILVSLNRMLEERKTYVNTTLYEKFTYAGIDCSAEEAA
Casein kinase II, sequence (P67870 whole entry): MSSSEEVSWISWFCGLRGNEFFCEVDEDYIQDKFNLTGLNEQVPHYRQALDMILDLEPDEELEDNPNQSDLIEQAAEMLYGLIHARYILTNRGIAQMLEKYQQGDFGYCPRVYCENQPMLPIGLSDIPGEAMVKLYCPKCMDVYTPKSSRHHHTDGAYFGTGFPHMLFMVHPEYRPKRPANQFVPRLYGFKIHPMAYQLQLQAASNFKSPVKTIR
Casein kinase II, sequence (P68400 whole entry): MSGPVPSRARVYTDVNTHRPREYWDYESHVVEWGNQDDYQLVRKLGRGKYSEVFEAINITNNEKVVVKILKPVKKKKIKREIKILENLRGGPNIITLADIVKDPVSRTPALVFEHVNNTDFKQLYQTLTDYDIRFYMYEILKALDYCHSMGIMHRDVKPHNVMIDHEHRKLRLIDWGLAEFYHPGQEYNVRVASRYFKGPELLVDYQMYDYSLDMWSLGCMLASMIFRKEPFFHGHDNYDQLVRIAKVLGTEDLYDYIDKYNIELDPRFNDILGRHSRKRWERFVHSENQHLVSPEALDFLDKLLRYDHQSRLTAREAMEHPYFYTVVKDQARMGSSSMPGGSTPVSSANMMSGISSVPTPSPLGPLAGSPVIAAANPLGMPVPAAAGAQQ
Casein kinase II, sequence (P19784 whole entry): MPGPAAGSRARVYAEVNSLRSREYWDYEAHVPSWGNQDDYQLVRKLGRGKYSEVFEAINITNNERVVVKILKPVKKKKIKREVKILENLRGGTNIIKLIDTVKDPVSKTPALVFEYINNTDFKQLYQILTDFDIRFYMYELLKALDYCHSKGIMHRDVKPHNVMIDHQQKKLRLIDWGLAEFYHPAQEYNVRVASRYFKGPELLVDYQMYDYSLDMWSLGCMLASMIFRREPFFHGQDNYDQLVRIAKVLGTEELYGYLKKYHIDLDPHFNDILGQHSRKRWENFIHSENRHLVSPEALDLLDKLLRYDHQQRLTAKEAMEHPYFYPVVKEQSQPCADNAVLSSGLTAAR
Protein kinase C delta type, sequence (Q05655 whole entry): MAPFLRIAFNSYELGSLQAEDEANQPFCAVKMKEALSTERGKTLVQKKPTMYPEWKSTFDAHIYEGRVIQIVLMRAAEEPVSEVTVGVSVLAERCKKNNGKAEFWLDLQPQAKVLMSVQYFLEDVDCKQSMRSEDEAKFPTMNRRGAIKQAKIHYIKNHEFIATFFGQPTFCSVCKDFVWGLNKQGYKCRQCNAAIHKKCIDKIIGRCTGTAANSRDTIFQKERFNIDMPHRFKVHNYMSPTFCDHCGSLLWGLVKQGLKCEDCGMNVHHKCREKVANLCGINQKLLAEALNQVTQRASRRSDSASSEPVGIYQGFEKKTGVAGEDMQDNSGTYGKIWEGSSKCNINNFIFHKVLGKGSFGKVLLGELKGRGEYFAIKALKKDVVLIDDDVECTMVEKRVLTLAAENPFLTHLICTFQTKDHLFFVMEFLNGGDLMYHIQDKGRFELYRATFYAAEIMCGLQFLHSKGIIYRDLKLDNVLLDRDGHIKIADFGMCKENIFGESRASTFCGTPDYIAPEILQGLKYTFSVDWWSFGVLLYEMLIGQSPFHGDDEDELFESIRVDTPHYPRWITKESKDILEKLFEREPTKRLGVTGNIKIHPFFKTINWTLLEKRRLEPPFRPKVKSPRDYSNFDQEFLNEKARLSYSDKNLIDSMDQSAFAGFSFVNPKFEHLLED

By IC50 is commonly meant the concentration that gives 50% inhibition. A high value points to weaker potency. The compound `O=C1Nc2cc(-c3ccc(F)c(F)c3)ccc2/C1=C/c1cc[nH]c1` came in with an IC50 in test [1] greater than 10 µM.

Compound `O=C1Nc2cc(-c3ccc(OC(F)(F)F)cc3)ccc2/C1=C/c1cc[nH]c1` yielded an IC50 in test [1] greater than 10 µM.

`COC(=O)CCc1c(C)[nH]c(/C=C2\C(=O)Nc3cc(-c4ccc(O)c(OC)c4)ccc32)c1C` displayed an IC50 in test [1] of 0.075 µM. This counts as double-digit nanomolar.

As for `COc1cc(-c2ccc3c(c2)NC(=O)/C3=C\c2c[nH]c3ccccc23)ccc1O`, it took 0.092 µM to reach half-maximal inhibition in [1] (IC50).

Compound `COc1cc(-c2ccc3c(c2)NC(=O)/C3=C\c2c[nH]c3nc(C#N)ccc23)ccc1O` yielded an IC50 in test [1] of 0.445 µM.

Take `COc1cc(-c2ccc3c(c2)NC(=O)/C3=C\c2ncc[nH]2)ccc1O`: the IC50 in test [2] was 0.251 µM; in test [3], 1.5 µM; in [4] it was greater than 50 µM; in test [5] it was greater than 50 µM; against Angiopoietin-1 receptor it was 23.3 µM; in [1] it was 0.018 µM. The IC50 was 14.6 µM in test [6], greater than 50 µM in test [7] and greater than 50 µM in test [8].

In the case of `COc1cc(-c2ccc3c(c2)NC(=O)/C3=C\c2[nH]c(C)cc2C)ccc1O`, in test [1], inhibition was half-maximal at 0.12 µM (IC50).

As for `COc1cc(-c2ccc3c(c2)NC(=O)/C3=C\c2[nH]c(C)cc2-c2ccccc2)ccc1O`, the IC50 in test [1] is greater than 10 µM.

In the case of `Cc1ccc(-c2ccc3c(c2)NC(=O)/C3=C\c2cc[nH]c2)cc1`, the IC50 in [1] is greater than 10 µM.

In the case of `COc1cc(-c2ccc3c(c2)NC(=O)/C3=C\c2ccc[nH]2)ccc1O`, the IC50 (in test [2]; in test [3]; in test [4]; in test [5]; against Casein kinase II; at Angiopoietin-1 receptor) was greater than 50 µM throughout. The IC50 in [6] was 21.7 µM; in [9], greater than 50 µM; in test [7], greater than 50 µM; in test [8], greater than 50 µM.

In the case of `COc1cc(-c2ccc3c(c2)/C(=C/c2c[nH]c4c(C)cccc24)C(=O)N3)ccc1O`, in test [1], the IC50 stood at 3.46 µM.

As for `COc1cc(-c2ccc3c(c2)/C(=C/c2c[nH]c4ccccc24)C(=O)N3)ccc1O`, the IC50 in test [1] is greater than 50 µM.

Consider `COc1cc(-c2ccc3c(c2)NC(=O)/C3=C\c2[nH]c(C)c(CN(C)C)c2C(C)C)ccc1O`, for which, in test [1], inhibition was half-maximal at 1.28 µM (IC50). In other words, the single-digit micromolar range.

`COc1cc(-c2ccc3c(c2)/C(=C/c2ccc[nH]2)C(=O)N3)ccc1O` yielded an IC50 in test [1] of 2.84 µM.

The compound `COc1cc(-c2ccc3c(c2)NC(=O)/C3=C\c2[nH]c(C)cc2C(C)C)ccc1O` returned an IC50 in test [1] of 3.46 µM.

Regarding `Nc1ccc(-c2ccc3c(c2)NC(=O)/C3=C\c2cc[nH]c2)cc1`, in test [1], inhibition was half-maximal at 1.03 µM (IC50).

In test [1], `COc1cc(-c2ccc3c(c2)NC(=O)/C3=C\c2c[nH]c3c(C)cccc23)ccc1O` gave an IC50 of 1.31 µM. The IC50 values of the last two compounds are within 1.5-fold of each other.

As to `COc1cc(-c2ccc3c(c2)NC(=O)/C3=C\c2cccc(OC)c2OC)ccc1O`, the IC50 in test [1] was greater than 50 µM.

`COc1cc(-c2ccc3c(c2)NC(=O)/C3=C\c2cc[nH]c2)ccc1O` registered an IC50 in test [1] of 0.025 µM.

On to `COc1cc(-c2ccc3c(c2)/C(=C/c2cccc(OC)c2OC)C(=O)N3)ccc1O`, for which the IC50 in test [1] is greater than 50 µM.

In test [1], `COc1cc(-c2ccc3c(c2)NC(=O)/C3=C\C2CCCN2)ccc1O` (stereo unspecified) returned an IC50 of 3.97 µM.

`COc1cc(-c2ccc3c(c2)NC(=O)/C3=C\c2[nH]c(C)c(CCO)c2C)ccc1O` showed an IC50 in [1] of 0.047 µM.

`COc1cc(O)ccc1-c1ccc2c(c1)NC(=O)/C2=C\c1cc[nH]c1` had an IC50 in test [1] of 0.01 µM. Compared with the last compound, the IC50 is about 4.7-fold lower.

Compound `COc1cc(-c2ccc3c(c2)NC(=O)/C3=C\c2cc[nH]c2)cc(OC)c1OC` registered an IC50 in test [1] greater than 10 µM.

A word on the EC50: it is the concentration needed to bring the measured effect to its halfway point. As to `COc1cc(-c2ccc3c(c2)NC(=O)/C3=C\c2c[nH]c3ncccc23)ccc1O`, the IC50 in [2] was 0.454 µM; in test [3], greater than 50 µM; on Casein kinase II it was 41.7 µM; in test [1], 0.004 µM; in [6], 22.7 µM; in test [9] it was greater than 50 µM. The compound also showed an IC50 in test [8] of 2.38 µM. Also, the EC50 in the test with HeLa [10] worked out at 0.01 µM; in the test on HeLa [11], 0.18 µM.

`O=C1Nc2cc(-c3ccc(O)cc3)ccc2/C1=C/c1cc[nH]c1` yielded an IC50 in [1] of 0.029 µM.
